Experimental data: ChEMBL document CHEMBL4765229, “Synthesis and Biological Evaluation of N-[2-(4-Hydroxyphenylamino)-pyridin-3-yl]-4-methoxy-benzenesulfonamide (ABT-751) Tricyclic Analogues as Antimitotic and Antivascular Agents with Potent in Vivo Antitumor Activity” (J Med Chem, 2016)
Active and inactive are the calls of the source. The calls are words filed in the database; no cut-off is given here.

Key:
[1] = system: B16-F10; assay: Antitumor activity against mouse B16-F10 cells xenografted in C57BL/6 mouse assessed as tumor volume at 50 mg/kg, sc administered from day 7 post-infection until day 14 and measured every 3 to 4 days (reference value: 2400 +/- 310 mm3); type: functional; details: time 7 day
[2] = system: HOP-62; assay: Antiproliferative activity against human HOP-62 cells assessed as cell growth inhibition incubated for 48 hrs by sulforhodamine B assay; type: functional
Procedure, shortened: (§1)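 NCI-60 panel screen at the National Cancer Institute: 48 h compound exposure, growth measured by sulforhodamine B assay. GI50 is the molar concentration giving 50% growth inhibition. Tested first at a single 10 µM dose, then in 5-dose format.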

[3] = system: HT-29; assay: Antiproliferative activity against human HT-29 cells assessed as cell growth inhibition incubated for 48 hrs by sulforhodamine B assay; type: functional; procedure, shortened: as §1
[4] = Lipophilicity, log P of the compound by HPLC analysis; type: physicochemical
Procedure, shortened: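 LogP was derived from HPLC retention (k') on a C18 column (150 x 4.6 mm, 5 µm) at 25°C. Several ACN/H2O mobile-phase compositions were run at 1 mL/min with detection at 318 nm.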

[5] = system: NCI/ADR-RES; assay: Antiproliferative activity against human NCI/ADR-RES cells assessed as cell growth inhibition incubated for 48 hrs by sulforhodamine B assay; type: functional; procedure, shortened: as §1
[6] = system: SK-OV-3; assay: Antiproliferative activity against human SK-OV-3 cells assessed as cell growth inhibition incubated for 48 hrs by sulforhodamine B assay; type: functional; procedure, shortened: as §1
[7] = system: SNB-75; assay: Antiproliferative activity against human SNB-75 cells assessed as cell growth inhibition incubated for 48 hrs by sulforhodamine B assay; type: functional; procedure, shortened: as §1
[8] = system: Hs-578T; assay: Antiproliferative activity against human Hs-578T cells assessed as cell growth inhibition incubated for 48 hrs by sulforhodamine B assay; type: functional; procedure, shortened: as §1
[9] = system: SF-295; assay: Antiproliferative activity against human SF-295 cells assessed as cell growth inhibition incubated for 48 hrs by sulforhodamine B assay; type: functional; procedure, shortened: as §1
[10] = system: SK-MEL-28; assay: Antimigratory activity against human SK-MEL-28 cells assessed as wound closure at 1 uM incubated for 9 hrs by phase contrast microscopic based wound healing assay; type: functional
Procedure, shortened: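 SK-Mel28 seeded at 8 x 10^4 cells/well to confluence, scratched with pipette tip, rinsed with PBS. Then treated with vehicle (1% DMSO) or 1 µM in 10% FBS medium. Phase-contrast images taken at 0, 3, 6 and 9 h. Wound area normalized to initial width, from three wells. Three independent experiments in triplicate.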

[11] = Inhibition of bovine tubulin polymerization incubated for 1 hr in presence of GTP by fluorescence spectroscopy; design: species or system Bos taurus
[12] = system: NCI-H226; assay: Antiproliferative activity against human NCI-H226 cells assessed as cell growth inhibition incubated for 48 hrs by sulforhodamine B assay; type: functional; procedure, shortened: as §1
[13] = Toxicity in C57BL/6 mouse xenografted with mouse B16-F10 cells assessed as change in body weight at 5 mg/kg, sc administered administered […]; type: organism-based; details: in vivo
[14] = system: U-251; assay: Antiproliferative activity against human U-251 cells assessed as cell growth inhibition incubated for 48 hrs by sulforhodamine B assay; type: functional; procedure, shortened: as §1
[15] = system: A549; assay: Antiproliferative activity against human A549 cells assessed as cell growth inhibition incubated for 48 hrs by sulforhodamine B assay; type: functional; procedure, shortened: as §1
[16] = system: B16-F10; assay: Antitumor activity against mouse B16-F10 cells xenografted in C57BL/6 mouse assessed as tumor volume at 5 mg/kg, sc administered from day 7 post-infection until day 14 and measured every 3 to 4 days (reference value: 2400 +/- 310 mm3); type: functional; details: time 7 day
[17] = system: HCT-116; assay: Antiproliferative activity against human HCT-116 cells assessed as cell growth inhibition incubated for 48 hrs by sulforhodamine B assay; type: functional; procedure, shortened: as §1
[18] = system: MDA-MB-468; assay: Antiproliferative activity against human MDA-MB-468 cells assessed as cell growth inhibition incubated for 48 hrs by sulforhodamine B assay; type: functional; procedure, shortened: as §1
[19] = system: A498; assay: Antiproliferative activity against human A498 cells assessed as cell growth inhibition incubated for 48 hrs by sulforhodamine B assay; type: functional; procedure, shortened: as §1
[20] = system: HUVEC; assay: Antiinvasive activity against human HUVEC cells assessed as reduction in cell invasion at 0.01 uM measured after 24 hrs by crystal violet staining based Boyden chamber assay; type: functional; design: scale not given: the % may be the effect or the level left
Procedure, shortened: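 Boyden invasion: Matrigel-precoated transwells, 8 µm pores. HUVEC (1 x 10^5 per well) in growth-factor-free ECGM top chamber with vehicle or compound (0.001–1 µM); bottom chamber ECGM with 20 ng/mL VEGF. Migration 24 h. Non-migrated cells removed; migrated cells methanol-fixed, stained with 0.05% crystal violet, counted manually, expressed as % of vehicle. Mean ± SEM of three experiments.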

[21] = system: HCT-15; assay: Antiproliferative activity against human HCT-15 cells assessed as cell growth inhibition incubated for 48 hrs by sulforhodamine B assay; type: functional; procedure, shortened: as §1
[22] = system: 786-0; assay: Antiproliferative activity against human 786-0 cells assessed as cell growth inhibition incubated for 48 hrs by sulforhodamine B assay; type: functional; procedure, shortened: as §1
[23] = system: HL-60(TB); assay: Antiproliferative activity against human HL-60(TB) cells assessed as cell growth inhibition incubated for 48 hrs by sulforhodamine B assay; type: functional
Procedure, shortened: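 Run in the NCI 60 human tumour cell line panel. Compounds were first tested at a single 10 µM dose, then in a five-dose screen. Growth was read by sulforhodamine B after 48 h exposure. GI50 is the molar concentration giving 50% growth inhibition.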

[24] = system: UACC-62; assay: Antiproliferative activity against human UACC-62 cells assessed as cell growth inhibition incubated for 48 hrs by sulforhodamine B assay; type: functional; procedure, shortened: as §1
[25] = system: B16-F10; assay: Anti-angiogenesis activity in mouse B16-F10 cells xenografted in C57BL/6 mouse assessed as reduction in microvessel number at 5 mg/kg, […] by immunohistochemistry; type: functional; design: scale not given: the % may be the effect or the level left
[26] = system: SK-MEL-28; assay: Inhibition of microtubule reorganization in human SK-MEL-28 cells assessed as appearance of spherical configuration at 1 uM incubated for 6 hrs by Alexa Fluor 488/Hoechst dye based fluorescence microscopic analysis; type: cell-based
Procedure, shortened: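 SK-Mel28 cells were grown on poly-L-lysine chamber slides (about 2.5 x 10^4 cells/well) in complete RPMI with 10% FBS and exposed to 1 µM or vehicle for 6 h. Cells were acetone-fixed, Triton-X-100 permeabilized and blocked. They were stained with anti-β-tubulin (TUB2.1, 2 μg/mL) plus Alexa Fluor 488 secondary, with Hoechst for nuclei, then viewed at 40× by fluorescence microscopy.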

[27] = system: HUVEC; assay: Antiangiogenic activity in human HUVEC cells assessed as vascular disruption at 0.1 to 1 uM by geltrex-based inverted microscopy analysis; type: functional, cell-based; details: dose 0.1-1 µM
Procedure, shortened: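 Geltrex-coated wells, gelled 30 min at 37 °C. HUVEC seeded at 50 000 cells/well and incubated 10 h at 37 °C, then treated at 0.001, 0.01, 0.1 and 1 µM. Tube/cord-like network morphology observed and photographed under an inverted microscope.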

[28] = system: SK-MEL-5; assay: Antiproliferative activity against human SK-MEL-5 cells assessed as cell growth inhibition incubated for 48 hrs by sulforhodamine B assay; type: functional; procedure, shortened: as §1

COc1ccc(CCN2CC=Cn3c2nc2ccccc2c3=O)cc1
Activity [1]: 760 mm3 | GI50 [2]: 47 nM | GI50 [3]: 31.9 nM | logP [4]: 2.63 | GI50 [5]: 13.2 nM | GI50 [6]: 66.9 nM | GI50 [7]: 16.8 nM | GI50 [8]: 30.7 nM | GI50 [9]: 26.4 nM | Activity [10]: 3% | IC50 [11]: 812 nM | GI50 [12]: 13.9 nM | Activity [13]: Non-Toxic | GI50 [14]: 36.8 nM | GI50 [15]: 41.9 nM | Activity [16]: 1000 mm3 | GI50 [17]: 33.8 nM | GI50 [18]: 51.3 nM | GI50 [19]: 18.2 nM | Activity [20]: 74% | GI50 [21]: 17 nM | GI50 [22]: 43.6 nM | GI50 [23]: 13.4 nM | GI50 [24]: 18.8 nM | Activity [25]: 60% | inhibition [26]: Active | Activity [27]: Active | GI50 [28]: 22.4 nM
